Test results reported in ChEMBL document CHEMBL1795311, “Synthesis, antiproliferative activity, and mechanism of action of a series of 2-{[(2E)-3-phenylprop-2-enoyl]amino}benzamides” (Eur J Med Chem, 2011).

Legend:
IGROV-1 = test: Growth inhibition of human IGROV1 cells after 48 hrs by SRB assay; format: functional; settings: IGROV-1, 48 h
Method in brief: (§1)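 NCI DTP panel cells grown in RPMI 1640 with 5% FBS and 2 mM L-glutamine, preincubated 24 h, then given five concentrations (10-fold or ½-log dilutions from DMSO stock) for 48 h at 37 °C. Cells fixed with TCA, stained with SRB, absorbance read at 515 nm, with time-zero plates as reference.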

A498 = test: Growth inhibition of human A498 cells after 48 hrs by SRB assay; format: functional; settings: A498, 48 h; method in brief: as §1
DU-145 = test: Growth inhibition of human DU145 cells after 48 hrs by SRB assay; format: functional; settings: DU-145, 48 h; method in brief: as §1
COLO 205 = test: Growth inhibition of human COLO205 cells after 48 hrs by SRB assay; format: functional; settings: COLO 205, 48 h; method in brief: as §1
NCI-H23 = test: Growth inhibition of human NCI-H23 cells after 48 hrs by SRB assay; format: functional; settings: NCI-H23, 48 h; method in brief: as §1
K562 [1] = test: Antiproliferative activity against human K562 cells at 10 uM after 48 hrs by trypan blue assay; format: functional; settings: K562, 48 h, read-out: GI
PC-3 = test: Growth inhibition of human PC3 cells after 48 hrs by SRB assay; format: functional; settings: PC-3, 48 h; method in brief: as §1
MDA-MB-435 = test: Growth inhibition of human MDA-MB-435 cells after 48 hrs by SRB assay; format: functional; settings: MDA-MB-435, 48 h; method in brief: as §1
M14 = test: Growth inhibition of human M14 cells after 48 hrs by SRB assay; format: functional; settings: M14, 48 h; method in brief: as §1
BT-549 = test: Growth inhibition of human BT549 cells after 48 hrs by SRB assay; format: functional; settings: BT-549, 48 h; method in brief: as §1
NCI-H522 = test: Growth inhibition of human NCI-H522 cells after 48 hrs by SRB assay; format: functional; settings: NCI-H522, 48 h; method in brief: as §1
RPMI-8226 = test: Growth inhibition of human RPMI8226 cells after 48 hrs by SRB assay; format: functional; settings: RPMI-8226, 48 h; method in brief: as §1
SK-MEL-5 = test: Growth inhibition of human SK-MEL-5 cells after 48 hrs by SRB assay; format: functional; settings: SK-MEL-5, 48 h
Method in brief: (§2)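 Run by the NCI Developmental Therapeutics Program: cells in RPMI 1640 with 5% FBS and 2 mM L-glutamine, plated at 5000–40,000 cells/well and grown 24 h before dosing. Drug (DMSO stock) given at five concentrations for 48 h at 37 °C, 5% CO2. Adherent cells fixed with cold TCA, stained with 0.4% SRB and read at 515 nm. GI50, TGI and LC50 taken from the time-zero, control and treated absorbances.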

MCF7 = test: Growth inhibition of human MCF7 cells after 48 hrs by SRB assay; format: functional; settings: MCF7, 48 h; method in brief: as §1
SW-620 = test: Growth inhibition of human SW620 cells after 48 hrs by SRB assay; format: functional; settings: SW-620, 48 h; method in brief: as §2
SF-295 = test: Growth inhibition of human SF295 cells after 48 hrs by SRB assay; format: functional; settings: SF-295, 48 h; method in brief: as §1
MOLT-4 = test: Growth inhibition of human MOLT4 cells after 48 hrs by SRB assay; format: functional; settings: MOLT-4, 48 h; method in brief: as §1
RXF 393 = test: Growth inhibition of human RXF393 cells after 48 hrs by SRB assay; format: functional; settings: RXF 393, 48 h; method in brief: as §1
HCT-15 = test: Growth inhibition of human HCT15 cells after 48 hrs by SRB assay; format: functional; settings: HCT-15, 48 h; method in brief: as §1
UO-31 = test: Growth inhibition of human UO31 cells after 48 hrs by SRB assay; format: functional; settings: UO-31, 48 h; method in brief: as §2
SK-OV-3 = test: Growth inhibition of human SKOV3 cells after 48 hrs by SRB assay; format: functional; settings: SK-OV-3, 48 h; method in brief: as §2
HL-60 = test: Growth inhibition of human HL60 cells after 48 hrs by SRB assay; format: functional; settings: HL-60, 48 h; method in brief: as §1
KM12 = test: Growth inhibition of human KM12 cells after 48 hrs by SRB assay; format: functional; settings: KM12, 48 h; method in brief: as §1
UACC-62 = test: Growth inhibition of human UACC62 cells after 48 hrs by SRB assay; format: functional; settings: UACC-62, 48 h; method in brief: as §2
ACHN = test: Growth inhibition of human ACHN cells after 48 hrs by SRB assay; format: functional; method in brief: as §1
CAKI-1 = test: Growth inhibition of human Caki1 cells after 48 hrs by SRB assay; format: functional; settings: CAKI-1, 48 h; method in brief: as §1
SK-MEL-2 = test: Growth inhibition of human SK-MEL-2 cells after 48 hrs by SRB assay; format: functional; settings: SK-MEL-2, 48 h; method in brief: as §2
SF-268 = test: Growth inhibition of human SF268 cells after 48 hrs by SRB assay; format: functional; settings: SF-268, 48 h; method in brief: as §1
HOP-62 = test: Growth inhibition of human HOP62 cells after 48 hrs by SRB assay; format: functional; settings: HOP-62, 48 h; method in brief: as §1
K562 [2] = test: Growth inhibition of human K562 cells after 48 hrs by trypan blue assay; format: functional, cell-based; settings: K562, 48 h
UACC-257 = test: Growth inhibition of human UACC257 cells after 48 hrs by SRB assay; format: functional; settings: UACC-257, 48 h; method in brief: as §2
T47D = test: Growth inhibition of human T47D cells after 48 hrs by SRB assay; format: functional; method in brief: as §2
[3] = Growth inhibition of human Hs 578T cells after 48 hrs by SRB assay; format: functional; method in brief: as §1
SNB-75 = test: Growth inhibition of human SNB75 cells after 48 hrs by SRB assay; format: functional; settings: SNB-75, 48 h; method in brief: as §2
NCI-H226 = test: Growth inhibition of human NCI-H226 cells after 48 hrs by SRB assay; format: functional; settings: NCI-H226, 48 h; method in brief: as §1
NCI/ADR-RES = test: Growth inhibition of human NCI/ADR-RES cells after 48 hrs by SRB assay; format: functional; method in brief: as §1
EKVX = test: Growth inhibition of human EKVX cells after 48 hrs by SRB assay; format: functional; method in brief: as §1
U-251 = test: Growth inhibition of human U251 cells after 48 hrs by SRB assay; format: functional; settings: U-251, 48 h; method in brief: as §2
CCRF-CEM = test: Growth inhibition of human CCRF-CEM cells after 48 hrs by SRB assay; format: functional; method in brief: as §1
HOP-92 = test: Growth inhibition of human HOP92 cells after 48 hrs by SRB assay; format: functional; settings: HOP-92, 48 h; method in brief: as §1
MDA-MB-468 = test: Growth inhibition of human MDA-MB-468 cells after 48 hrs by SRB assay; format: functional; settings: MDA-MB-468, 48 h; method in brief: as §1
NCI-H460 = test: Growth inhibition of human NCI-H460 cells after 48 hrs by SRB assay; format: functional; settings: NCI-H460, 48 h; method in brief: as §1
A549 = test: Growth inhibition of human A549 cells after 48 hrs by SRB assay; format: functional; settings: A549, 48 h; method in brief: as §1
K562 [4] = test: Growth inhibition of human K562 cells after 48 hrs by SRB assay; format: functional; settings: K562, 48 h; method in brief: as §1
HCC 2998 = test: Growth inhibition of human HCC2998 cells after 48 hrs by SRB assay; format: functional; settings: HCC 2998, 48 h; method in brief: as §1
OVCAR-3 = test: Growth inhibition of human OVCAR3 cells after 48 hrs by SRB assay; format: functional; settings: OVCAR-3, 48 h; method in brief: as §1
OVCAR-5 = test: Growth inhibition of human OVCAR5 cells after 48 hrs by SRB assay; format: functional; settings: OVCAR-5, 48 h; method in brief: as §1
HCT-116 = test: Growth inhibition of human HCT116 cells after 48 hrs by SRB assay; format: functional; settings: HCT-116, 48 h; method in brief: as §1
HT-29 = test: Growth inhibition of human HT-29 cells after 48 hrs by SRB assay; format: functional; settings: HT-29, 48 h; method in brief: as §1
786-0 = test: Growth inhibition of human 786-0 cells after 48 hrs by SRB assay; format: functional; settings: 786-0, 48 h; method in brief: as §1
SN12C = test: Growth inhibition of human SN12C cells after 48 hrs by SRB assay; format: functional; method in brief: as §2
SNB-19 = test: Growth inhibition of human SNB19 cells after 48 hrs by SRB assay; format: functional; settings: SNB-19, 48 h; method in brief: as §2
OVCAR-4 = test: Growth inhibition of human OVCAR4 cells after 48 hrs by SRB assay; format: functional; settings: OVCAR-4, 48 h; method in brief: as §1
TK-10 = test: Growth inhibition of human TK10 cells after 48 hrs by SRB assay; format: functional; settings: TK-10, 48 h; method in brief: as §2
MDA-MB-231 = test: Growth inhibition of human MDA-MB-231 cells after 48 hrs by SRB assay; format: functional; settings: MDA-MB-231, 48 h; method in brief: as §1
LOX IMVI = test: Growth inhibition of human LOXIMVI cells after 48 hrs by SRB assay; format: functional; method in brief: as §1
SF-539 = test: Growth inhibition of human SF539 cells after 48 hrs by SRB assay; format: functional; settings: SF-539, 48 h; method in brief: as §1

Structure (SMILES): NC(=O)c1cc(I)ccc1NC(=O)/C=C/c1ccccc1Cl
- GI50 (IGROV-1): 352 nM
- GI50 (A498): 880 nM
- GI50 (DU-145): 1280 nM
- GI50 (COLO 205): 797 nM
- GI50 (NCI-H23): 1390 nM
- inhibition of growth at 10 µM (K562 [1]): 74.1%
- GI50 (PC-3): 832 nM
- GI50 (MDA-MB-435): 234 nM
- GI50 (M14): 698 nM
- GI50 (BT-549): 816 nM
- GI50 (NCI-H522): 459 nM
- GI50 (RPMI-8226): 772 nM
- GI50 (SK-MEL-5): 367 nM
- GI50 (MCF7): 401 nM
- GI50 (SW-620): 605 nM
- GI50 (SF-295): 415 nM
- GI50 (MOLT-4): 1420 nM
- GI50 (RXF 393): 425 nM
- GI50 (HCT-15): 987 nM
- GI50 (UO-31): 1630 nM
- GI50 (SK-OV-3): 539 nM
- GI50 (HL-60): 165 nM
- GI50 (KM12): 533 nM
- GI50 (UACC-62): 388 nM
- GI50 (ACHN): 9860 nM
- GI50 (CAKI-1): 637 nM
- GI50 (SK-MEL-2): 678 nM
- GI50 (SF-268): 778 nM
- GI50 (HOP-62): 2300 nM
- IC50 (K562 [2]): 1200 nM
- GI50 (UACC-257): 38700 nM
- GI50 (T47D): 19900 nM
- GI50 [3]: 362 nM
- GI50 (SNB-75): 1220 nM
- GI50 (NCI-H226): 1140 nM
- GI50 (NCI/ADR-RES): 719 nM
- GI50 (EKVX): 1000 nM
- GI50 (U-251): 663 nM
- GI50 (CCRF-CEM): 484 nM
- GI50 (HOP-92): 13200 nM
- GI50 (MDA-MB-468): 377 nM
- GI50 (NCI-H460): 479 nM
- GI50 (A549): 1870 nM
- GI50 (K562 [4]): 370 nM
- GI50 (HCC 2998): 984 nM
- GI50 (OVCAR-3): 294 nM
- GI50 (OVCAR-5): 4020 nM
- GI50 (HCT-116): 509 nM
- GI50 (HT-29): 376 nM
- GI50 (786-0): 937 nM
- GI50 (SN12C): 1550 nM
- GI50 (SNB-19): 1410 nM
- GI50 (OVCAR-4): 2370 nM
- GI50 (TK-10): 26700 nM
- GI50 (MDA-MB-231): 1410 nM
- GI50 (LOX IMVI): 4210 nM
- GI50 (SF-539): 444 nM
